Bridge positions count the residues as written; N and C are the ends. Peptide text beside a SMILES is read from it.
What was measured:
recombinant SNAP25 [1] = assay: Binding of SNAP25 to ECM array; set-up: species or system human; details: recombinant SNAP25 1/200, overnight 4°C, A488 anti-SNAP25 detection
Outline: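 Array slide of ECM proteins (collagens I, III, IV, V, VI, fibronectin, laminin, vitronectin, tropoelastin) washed in PBS and PBST, then blocked 1 h at room temperature in 5% BSA/5% FBS in PBST. Human recombinant SNAP25 was applied at 1/200 in 1/5-diluted blocking buffer overnight at 4°C. Bound protein was detected with A488 anti-SNAP25 at 1/200 overnight at 4°C, then imaged by fluorescence in the green channel.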

AD brain vasculature = details: ref [9], cited from earlier work
[2] = system: connective tissue growth factor (CTGF) bound to the vascular extracellular matrix; details: ref [9]; cited from earlier work
healthy brain = assay: In vivo homing, healthy brain; set-up: species or system mice; details: 30 nmoles i.v., 60 min circulation, n=3
Outline: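 Healthy (non-tumor) mice received FAM-labelled peptide, 30 nmol i.v. in PBS, for 60 min. Mice were perfused with PBS, and brains were fixed in 4% PFA, cryoprotected in sucrose and embedded in OCT. Sections were stained without permeabilization for FAM and SNAP25 (primary 1/100 overnight at 4°C, secondary 1/200). n=3.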

MCF10CA1a tumors = assay: In vivo homing, orthotopic MCF10CA1a breast tumors; set-up: species or system athymic nude mice, human triple-negative breast cancer cells; details: 30 nmoles i.v., 60 min circulation, n=3
Outline: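 Orthotopic breast tumors: athymic nude mice were given 2×10^6 MCF10CA1a cells in PBS into the mammary gland and used 14 days later. FAM-labelled peptide (30 nmol in PBS) was injected i.v. and circulated 60 min, followed by PBS perfusion, overnight 4% PFA fixation, sucrose and OCT embedding. 10 µm sections were immunostained for FAM without permeabilization. n=3.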

WT-GBM tumors = assay: In vivo homing, WT-GBM glioblastoma model; set-up: species or system mice (Fox/Nu); details: 30 nmoles i.v., 60 min circulation, n=3
Outline: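 Fox/Nu mice received 7×10^5 WT-GBM cells stereotactically into the right striatum and were used 6-7 days later. FAM-labelled peptide (30 nmol in PBS) was given i.v. and circulated 60 min. Mice were perfused intracardially with PBS, and organs were fixed in 4% PFA pH 7.4 overnight, sucrose-cryoprotected and OCT-embedded. 10 µm sections were stained without permeabilization for FAM and CD31 (primary 1/100 overnight 4°C; secondary 1/200). n=3.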

Casein = assay: ELISA binding to casein-coated plates; details: plates coated with Casein, FAM-labeled peptide
[3] = system: intracranial U87MG glioblastoma; assay: In vivo homing, intracranial U87MG glioblastoma; set-up: species or system mice (female athymic nude), human U87MG xenograft; details: 30 nmoles i.v., 60 min circulation
Outline: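 Tumors were induced in female athymic nude mice by intracranial injection of 3×10^5 U87MG cells into the right striatum (2 mm lateral, 2 mm posterior to bregma, 2.5 mm deep) and grown 9 days. Mice received FAM-labelled peptide, 30 nmol in PBS i.v., for 60 min, then PBS perfusion, 4% PFA fixation, sucrose and OCT. 10 µm sections were stained without permeabilization for FAM with CD31 or SNAP25. n=3.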

recombinant SNAP25 [4] = assay: ELISA binding to SNAP25-coated plates; set-up: species or system human; details: plates coated with recombinant SNAP25, FAM-labeled peptide
U87MG cells [5] = assay: U87MG cell culture on collagens V and VI, morphology; format: cell-based; details: versus plastic (colonies); 5μg/cm^2 collagen coating
Outline: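 Plates were coated for 1 h at room temperature with bovine collagen VI or human collagen V (5 µg/cm², from 50 µg/ml in 500 mM acetic acid) and washed twice with PBS. U87MG cells were seeded and grown 24 h, then given fresh medium for another 48 h. Cells were fixed in 4% PFA, blocked, DAPI-stained and imaged by fluorescence microscopy.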

[6] = system: control protein (recombinant mouse macrophage colony-stimulating factor (M-CSF)); assay: Surface plasmon resonance, control protein; format: binding; details: control protein of similar molecular weight, immobilized in the same way, 20 °C
Outline: (§1)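 SPR was run at 20 °C on an NTA sensor chip conditioned with 10 mM HCl, 200 mM imidazole and EDTA, then activated with 40 mM NiCl₂. His-tagged ligand was captured on channel 2 only: human recombinant SNAP25 at 150 µg/mL, or the control mouse M-CSF (28 kDa, 9-His) at 10 µg/mL. Collagen V or VI at 20 µg/ml in PBS flowed through both channels at 20 µl/min. Data were fitted to a one-to-one model.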

recombinant SNAP25 [7] = assay: Surface plasmon resonance, immobilized SNAP25; format: binding, human; details: read-out: KD (estimative), SPR; one-to-one model, SNAP25 via His-Tag/Ni-NTA, collagen 20μg/ml, 20 °C, OpenSPR
Outline: as §1

U87MG cells [8] = assay: Viability without laser irradiation; format: cell-based; details: up to 30μM, 30 min at 37°C, no laser irradiation, 24 h, MTS
human recombinant SNAP25 = human recombinant SNAP25 (Homo sapiens, UniProt P60880); assay: Quartz crystal microbalance binding to SNAP25
Outline: (§2)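 The 5 MHz Cr/Au quartz crystal was cleaned with isopropanol, ethanol and water. It was treated with 20 mM mercaptopropanesulfonate in 10 mM H₂SO₄ for 30 min, then with 10 µM (monomer) poly(allylamine hydrochloride) at pH 8 for 10 min. Human recombinant SNAP25 or BSA was deposited at 0.01 mg/mL for 10 min. After a baseline in 500 µL PBS, 50 µL of 300 µM peptide stock in PBS was added and mass change recorded.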

[9] = system: adhesion of U87MG cells to collagen VI; assay: U87MG adhesion to collagen VI-coated plates; format: cell-based; details: CES 30μM, 24 h, then 48 h, DAPI nuclei count
Outline: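 Wells were coated with collagen VI (5 µg/cm² from 50 µg/ml in 500 mM acetic acid) for 1 h at room temperature, then washed with PBS. U87MG cells were seeded with or without anti-SNAP25 antibody (5 µg/mL) or 30 µM test peptide. Medium was changed at 24 h and culture continued 48 h. Cells were fixed in 4% PFA, blocked and DAPI-stained, and nuclei were counted per image area (1.2 mm²).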

[10] = Quartz crystal microbalance, PAH-BSA control multilayer; format: binding; details: label-free, peptide 30μM final in PBS
Outline: as §2

[11] = Quartz crystal microbalance, PAH control layer; format: binding; details: label-free, peptide 30μM final in PBS
SK-N-AS cells = assay: Photodynamic cytotoxicity; format: cell-based; details: 3μM conjugate, 30 min, 3 washes, 690nm laser 10 J/cm^2 (160 mW/cm^2), 24 h, MTS
Outline: (§3)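 Cells (30.000/well) were attached overnight, then exposed 30 min to peptide–verteporfin conjugates at 3 µM final. Wells were washed 3× with full medium and refreshed. Irradiation used a 690 nm laser, 10 J/cm² at 160 mW/cm². After 24 h further culture, viability was measured by MTS/PMS (2 h, 37 °C, 5% CO₂), reading absorbance at 492 nm.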

U87MG cells [12] = assay: Photodynamic cytotoxicity; format: cell-based, human; details: 24 h, MTS
Outline: as §3

LN229 cells = assay: Photodynamic cytotoxicity; format: cell-based; details: 3μM conjugate, 30 min, 3 washes, 690nm laser 10 J/cm^2 (160 mW/cm^2), 24 h, MTS
Outline: as §3

HEK293T cells = assay: Photodynamic cytotoxicity; format: cell-based; details: 3μM conjugate, 30 min, 3 washes, 690nm laser 10 J/cm^2 (160 mW/cm^2), 24 h, MTS
Outline: as §3

human recombinant SNAP25, sequence (P60880 whole entry): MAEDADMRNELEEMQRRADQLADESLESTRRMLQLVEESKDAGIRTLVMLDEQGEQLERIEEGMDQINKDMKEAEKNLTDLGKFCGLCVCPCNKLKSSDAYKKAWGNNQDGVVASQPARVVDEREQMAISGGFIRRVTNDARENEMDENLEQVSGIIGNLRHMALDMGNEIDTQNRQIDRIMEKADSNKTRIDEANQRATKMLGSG

## collagen IV: ECM protein on array
Recombinant SNAP25 [1]
  binding of SNAP25 to ECM proteins, array: non-binding

## CDAGRKQKC [reference compound]
AD brain vasculature; mouse AD model
  recognition of AD brain vasculature: recognize the vasculature of AD brain very early in the development of the disease
[2]
  target molecule (receptor): connective tissue growth factor (CTGF) bound to the vascular extracellular matrix

## FAM-Ahx-CESPLLSEC-NH2 (disulfide) [FAM-CES]
Healthy brain
  homing to healthy brain: no homing to healthy brain
MCF10CA1a tumors
  tumor homing, orthotopic breast cancer: no tumor homing
WT-GBM tumors
  colocalization with CD31 in WT-GBM: showed colocalization with CD31
  homing to WT-GBM tumors: targeted WT-GBM tumors
Casein
  binding to Casein, ELISA: not to Casein
[3]; n=3, FAM/CD31 immunostaining
  co-distribution with blood vessel marker CD31 in U87MG tumor: co-distributing with the blood vessel marker CD31
[3]; n=3, FAM/SNAP25 immunostaining
  colocalization with SNAP25 in U87MG tumors: apparent colocalization with SNAP25 in U87MG tumors
Recombinant SNAP25 [4]
  binding to SNAP25, ELISA: bound to SNAP25

## collagen VI: Bovine Type VI Collagen-Solution (Southern Biotech Cat # 1300–02S)
U87MG cells [5]
  U87MG growth morphology on collagen-coated plates: formed monolayers and presented particles attached to the plate
[6]
  binding to control protein, SPR: no binding
Recombinant SNAP25 [7]
  Kd: 0.015 µM
Recombinant SNAP25 [1]
  binding of SNAP25 to ECM proteins, array: binding of SNAP25 to collagens V and VI

## FAM-iRGD: FAM-labeled iRGD, another peptide with similar molecular weight and isoelectric point [reference compound]
Recombinant SNAP25 [4]
  binding to SNAP25, ELISA: did not bind to SNAP25

## CC(=O)N[C@H]1CSSC[C@@H](C(N)=O)NC(=O)[C@H](CCC(=O)O)NC(=O)[C@H](CO)NC(=O)[C@H](CC(C)C)NC(=O)[C@H](CC(C)C)NC(=O)[C@@H]2CCCN2C(=O)[C@H](CO)NC(=O)[C@H](CCC(=O)O)NC1=O [CES] (Ac-CESPLLSEC-NH2; disulfide 1-9)
U87MG cells [8]
  cytotoxicity of peptide alone, U87MG: did not elicit cytotoxicity
Human recombinant SNAP25
  Kd: 0.024 µM
Human recombinant SNAP25; SNAP25 on PAH layer, washing with PBS
  dissociation rate upon washing with PBS, QCM: slow dissociation rate
AD brain vasculature; genetically modified mouse AD model, in vivo phage library screen, will be reported elsewhere
  homing to blood vessels of AD brain: specifically accumulates (homes) in the blood vessels of AD brain
[9]
  effect on adhesion of U87MG cells to collagen VI-coated plates: affected the adhesion of U87MG cells to collagen VI-coated plates
[10]
  binding to control multilayer PAH-BSA, QCM: did not bind to the control layers
[11]
  binding to control layer PAH, QCM: did not bind to the control layers

## collagen I: ECM protein on array
Recombinant SNAP25 [1]
  binding of SNAP25 to ECM proteins, array: non-binding

## collagen V: Human type V Collagen-Lyophilized (Southern Biotech, Cat # 1270–01)
U87MG cells [5]
  U87MG growth morphology on collagen-coated plates: formed monolayers and presented particles attached to the plate
[6]
  binding to control protein, SPR: no binding
Recombinant SNAP25 [7]
  Kd: 7.2 µM
Recombinant SNAP25 [1]
  binding of SNAP25 to ECM proteins, array: binding of SNAP25 to collagens V and VI

## collagen III: ECM protein on array
Recombinant SNAP25 [1]
  binding of SNAP25 to ECM proteins, array: non-binding

## Vert-Ahx-CESPLLSEC-NH2 (disulfide) [CES-V]
SK-N-AS cells
  toxicity, irradiated, SK-N-AS: no toxicity
U87MG cells [12]; 3μM conjugate, 30 min, 3 washes, 690nm laser 10 J/cm^2 (160 mW/cm^2)
  toxicity, irradiated, U87MG: significant toxicity
U87MG cells [12]; 3μM, 690nm laser, compared across U87MG, LN229, SK-N-AS, HEK293T
  difference in toxicity between irradiated CES-V and irradiated CtrlPep-V: only reached significance for U87MG
LN229 cells
  toxicity, irradiated, LN229: significant toxicity
HEK293T cells
  toxicity, irradiated, HEK293T: no toxicity

Reference: article PMC11429891 (bioRxiv, 2024)
